In ChEMBL document CHEMBL4376814, “Novel cyclin-dependent kinase 9 (CDK9) inhibitor with suppression of cancer stemness activity against non-small-cell lung cancer” (Eur J Med Chem, 2019):

Assays:
[1] = target: CDK6/cyclin D3 (Homo sapiens) (UniProt P30281+Q00534); test: Inhibition of recombinant full-length human CDK6/cyclinD3 at 1 uM using histone H1 as substrate measured after 40 mins in presence of [gamma33P]ATP by scintillation counting method relative to control; assay type: protein-complex assay
In short: (§1)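 Percent inhibition of kinase activity at a single compound concentration, measured by the outsourced Eurofins KinaseProfiler panel. Values are the mean of two independent experiments.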

NCI-H1299 [2] = test: Antiproliferative activity against human H1299 cells assessed as inhibition of cell viability at 1 uM after 72 hrs by CCK-8 assay relative to control; assay type: functional; conditions: NCI-H1299, 72 h
In short: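 Single-concentration viability screen using CCK-8. Cells were seeded at 3000/well and treated for 72 h. A450 read after 1-4 h with reagent. Percent inhibition calculated against untreated control and blank wells as (Ac−As)/(Ac−Ab)×100%.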

HepG2 = test: Antiproliferative activity against human HepG2 cells assessed as inhibition of cell viability after 72 hrs by CCK-8 assay; assay type: functional, cell-based; conditions: HepG2, 72 h
In short: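 Cells kept at 37 °C, 5% CO2 in DMEM or RPMI-1640 with 10% FBS and 1% penicillin/streptomycin, then seeded at 3000 cells/well (adherent) or 10,000 cells/well (suspension). Exposed to a range of concentrations for 72 h. CCK-8 added for 1-4 h before reading A450. […] Three independent experiments.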

NCI-H1299 [3] = test: Induction of apoptosis in human H1299 cells assessed as early apoptotic cells at 1 uM after 48 hrs by AnnexinV-FITC/PI staining-based flow cytometric analysis (reference value: 0.248%); assay type: functional
[4] = target: NUAK family SNF1-like kinase 1 (Homo sapiens) (UniProt O60285); test: Inhibition of recombinant human ARK5 (2 to end residues) at 1 uM using KKKVSRSGLYRSPSMPENLNRPR as substrate measured after 40 mins in presence of [gamma33P]ATP by scintillation counting method relative to control
[5] = target: Calcium/calmodulin-dependent protein kinase type 1 (Homo sapiens) (UniProt Q14012); test: Inhibition of recombinant human CaMK1 (2 to end residues) at 1 uM using calmodulin as substrate measured after 40 mins in presence of [gamma33P]ATP by scintillation counting method relative to control
[6] = target: Calcium/calmodulin-dependent protein kinase type 1B (Homo sapiens) (UniProt Q6P2M8); test: Inhibition of full-length recombinant human CaMK1 beta at 1 uM using KKLRRTLSFAEPG as substrate measured after 40 mins in presence of [gamma33P]ATP by scintillation counting method relative to control
In short: (§2)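 Single-point inhibition at 1 µM was measured in the Eurofins KinaseProfiler panel. Values are the mean of two independent experiments.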

[7] = target: SRSF protein kinase 3 (Homo sapiens) (UniProt Q9UPE1); test: Inhibition of recombinant full-length human MSSK1 at 1 uM using ERMRPRKRQGSVRRRV as substrate measured after 40 mins in presence of [gamma33P]ATP by scintillation counting method relative to control
[8] = target: Serine/threonine-protein kinase 38-like (Homo sapiens) (UniProt Q9Y2H1); test: Inhibition of recombinant human NDR2 (83 to end residues) at 1 uM using RSRSRSRSRSRSRSR as substrate measured after 120 mins in presence of [gamma33P]ATP by scintillation counting method relative to control
[9] = test system: Ribosomal protein S6 kinase beta-1 (Homo sapiens), P23443 [T412E]; test: Inhibition of recombinant full-length human p70S6K (1 to 421 residues) T412E mutant at 1 uM using KKRNRTLTV as substrate measured after 40 mins in presence of [gamma33P]ATP by scintillation counting method relative to control
[10] = target: Protein kinase C gamma type (Homo sapiens) (UniProt P05129); test: Inhibition of recombinant full-length human PKCgamma at 1 uM using histone H1 as substrate measured after 40 mins in presence of [gamma33P]ATP by scintillation counting method relative to control
[11] = target: Ephrin type-A receptor 3 (Homo sapiens) (UniProt P29320); test: Inhibition of recombinant human EphA3 (568 to end residues) at 1 uM using poly(Glu, Tyr) 4:1 as substrate measured after 40 mins in presence of [gamma33P]ATP by scintillation counting method relative to control
[12] = target: Receptor tyrosine-protein kinase erbB-4 (Homo sapiens) (UniProt Q15303); test: Inhibition of recombinant human ErbB4 (706 to 991 residues) at 1 uM using poly(Glu, Tyr) 4:1 as substrate measured after 40 mins in presence of [gamma33P]ATP by scintillation counting method relative to control
[13] = target: Macrophage-stimulating protein receptor (Homo sapiens) (UniProt Q04912); test: Inhibition of human Ron (983 to end residues) at 1 uM using GGMEDIYFEFMGGKKK as substrate measured after 40 mins in presence of [gamma33P]ATP by scintillation counting method relative to control; in short: as §1
[14] = target: Mitogen-activated protein kinase 13 (Homo sapiens) (UniProt O15264); test: Inhibition of recombinant full-length human SAPK4 at 1 uM using myelin basic protein as substrate measured after 40 mins in presence of [gamma33P]ATP by scintillation counting method relative to control
[15] = test system: Homeodomain-interacting protein kinase 2 (Homo sapiens), Q9H2X6 [UNDEFINED MUTATION]; test: Inhibition of recombinant human HIPK2 I471N mutant (165 to 564 residues) at 1 uM using myelin basic protein as substrate measured after 40 mins in presence of [gamma33P]ATP by scintillation counting method relative to control
[16] = target: Homeodomain-interacting protein kinase 3 (Homo sapiens) (UniProt Q9H422); test: Inhibition of recombinant human HIPK3 (161 to 562 residues) at 1 uM using myelin basic protein as substrate measured after 40 mins in presence of [gamma33P]ATP by scintillation counting method relative to control
[17] = target: Tyrosine-protein kinase JAK2 (Homo sapiens) (UniProt O60674); test: Inhibition of recombinant human JAK2 (808 to end residues) at 1 uM using KTFCGTPEYLAPEVRREPRILSEEEQEMFRDFDYIADWC as substrate measured after 40 mins in presence of [gamma33P]ATP by scintillation counting method relative to control
[18] = test system: Angiopoietin-1 receptor (Homo sapiens), Q02763 [Q939H,Q940H,Y897S]; test: Inhibition of human Tie2 Q939H/Q940H/Y897S mutant (771 to end residues) at 1 uM using EFPIYDFLPAKKK as substrate measured after 40 mins in presence of [gamma33P]ATP by scintillation counting method relative to control; in short: as §2
[19] = target: LIM domain kinase 2 (Homo sapiens) (UniProt P53671); test: Inhibition of recombinant human LIMK2 at 1 uM by radiometric method relative to control
[20] = target: Mitogen-activated protein kinase kinase kinase kinase 3 (Homo sapiens) (UniProt Q8IVH8); test: Inhibition of recombinant human MAP4K3 (1 to 291 residues) at 1 uM using RLGRDKYKTLRQIRQ as substrate measured after 40 mins in presence of [gamma33P]ATP by scintillation counting method relative to control

Sequence of Ephrin type-A receptor 3 (Homo sapiens) (P29320 whole entry, the tested form may be a part): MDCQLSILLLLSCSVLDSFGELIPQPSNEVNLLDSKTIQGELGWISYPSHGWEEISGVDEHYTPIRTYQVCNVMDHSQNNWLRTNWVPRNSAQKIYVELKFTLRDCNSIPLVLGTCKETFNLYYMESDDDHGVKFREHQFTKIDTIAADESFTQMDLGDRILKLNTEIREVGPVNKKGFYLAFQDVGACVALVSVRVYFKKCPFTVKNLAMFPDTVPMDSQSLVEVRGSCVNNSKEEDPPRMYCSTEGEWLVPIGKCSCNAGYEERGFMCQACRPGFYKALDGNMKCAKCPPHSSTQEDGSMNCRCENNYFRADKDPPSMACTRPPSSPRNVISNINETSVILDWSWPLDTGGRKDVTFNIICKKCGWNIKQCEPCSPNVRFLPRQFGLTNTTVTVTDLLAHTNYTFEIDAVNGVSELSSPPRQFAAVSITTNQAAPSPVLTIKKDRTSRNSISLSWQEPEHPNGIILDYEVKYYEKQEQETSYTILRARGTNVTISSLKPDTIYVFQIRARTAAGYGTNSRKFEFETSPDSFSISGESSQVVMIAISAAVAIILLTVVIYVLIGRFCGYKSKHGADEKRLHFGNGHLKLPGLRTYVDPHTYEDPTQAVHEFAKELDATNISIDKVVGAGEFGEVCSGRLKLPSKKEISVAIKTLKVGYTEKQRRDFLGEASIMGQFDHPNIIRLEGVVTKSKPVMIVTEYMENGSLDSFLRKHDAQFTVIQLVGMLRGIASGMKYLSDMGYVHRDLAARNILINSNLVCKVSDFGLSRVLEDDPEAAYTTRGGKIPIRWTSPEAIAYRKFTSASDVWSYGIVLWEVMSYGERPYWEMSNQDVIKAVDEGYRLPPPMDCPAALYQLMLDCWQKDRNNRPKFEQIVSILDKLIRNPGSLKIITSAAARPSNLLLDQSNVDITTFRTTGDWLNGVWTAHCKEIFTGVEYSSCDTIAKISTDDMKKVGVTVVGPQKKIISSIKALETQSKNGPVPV
Sequence of Receptor tyrosine-protein kinase erbB-4 (Homo sapiens) (Q15303 whole entry, the tested form may be a part): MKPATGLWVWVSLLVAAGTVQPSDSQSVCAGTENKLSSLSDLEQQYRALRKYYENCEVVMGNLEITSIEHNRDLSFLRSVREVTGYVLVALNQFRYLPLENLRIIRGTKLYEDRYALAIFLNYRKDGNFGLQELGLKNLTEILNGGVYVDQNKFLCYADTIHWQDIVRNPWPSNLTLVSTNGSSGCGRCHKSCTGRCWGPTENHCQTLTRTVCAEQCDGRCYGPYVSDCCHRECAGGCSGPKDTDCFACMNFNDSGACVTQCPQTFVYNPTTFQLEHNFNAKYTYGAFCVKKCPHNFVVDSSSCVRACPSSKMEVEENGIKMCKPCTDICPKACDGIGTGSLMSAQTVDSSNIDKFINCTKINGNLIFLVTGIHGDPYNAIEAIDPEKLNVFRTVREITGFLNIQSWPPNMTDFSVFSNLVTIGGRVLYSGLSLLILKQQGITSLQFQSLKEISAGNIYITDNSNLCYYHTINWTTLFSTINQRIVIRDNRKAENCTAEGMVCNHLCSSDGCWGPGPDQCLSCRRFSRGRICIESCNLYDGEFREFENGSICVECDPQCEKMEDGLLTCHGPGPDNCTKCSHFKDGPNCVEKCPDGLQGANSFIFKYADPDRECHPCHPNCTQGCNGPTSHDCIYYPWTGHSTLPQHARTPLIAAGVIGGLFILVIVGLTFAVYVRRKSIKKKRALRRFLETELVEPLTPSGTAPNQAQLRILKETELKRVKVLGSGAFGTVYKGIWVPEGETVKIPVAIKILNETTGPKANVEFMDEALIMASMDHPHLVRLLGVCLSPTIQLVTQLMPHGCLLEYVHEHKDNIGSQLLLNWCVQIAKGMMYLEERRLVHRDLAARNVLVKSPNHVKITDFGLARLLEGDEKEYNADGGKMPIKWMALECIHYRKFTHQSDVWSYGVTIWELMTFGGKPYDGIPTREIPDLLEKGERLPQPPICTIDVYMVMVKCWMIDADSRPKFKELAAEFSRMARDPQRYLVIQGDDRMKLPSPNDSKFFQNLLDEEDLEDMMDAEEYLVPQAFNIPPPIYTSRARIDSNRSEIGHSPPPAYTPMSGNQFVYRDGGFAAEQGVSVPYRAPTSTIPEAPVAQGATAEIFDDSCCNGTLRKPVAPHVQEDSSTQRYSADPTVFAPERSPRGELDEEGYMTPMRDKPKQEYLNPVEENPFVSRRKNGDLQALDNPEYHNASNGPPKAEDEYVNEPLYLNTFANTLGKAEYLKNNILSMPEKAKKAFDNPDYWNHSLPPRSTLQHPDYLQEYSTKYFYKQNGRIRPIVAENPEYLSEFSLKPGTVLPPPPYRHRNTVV
Sequence of Calcium/calmodulin-dependent protein kinase type 1 (Homo sapiens) (Q14012 whole entry, looked up): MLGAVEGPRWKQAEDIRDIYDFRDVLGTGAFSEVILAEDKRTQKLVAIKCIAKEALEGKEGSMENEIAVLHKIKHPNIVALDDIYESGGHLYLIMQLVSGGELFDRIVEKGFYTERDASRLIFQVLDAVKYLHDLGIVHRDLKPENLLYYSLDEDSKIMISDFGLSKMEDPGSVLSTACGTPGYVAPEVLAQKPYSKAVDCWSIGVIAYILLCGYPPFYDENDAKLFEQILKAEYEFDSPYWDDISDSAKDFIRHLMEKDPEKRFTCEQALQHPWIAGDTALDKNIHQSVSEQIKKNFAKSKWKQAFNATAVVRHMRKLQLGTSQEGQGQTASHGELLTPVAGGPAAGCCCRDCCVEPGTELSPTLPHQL
Sequence of Macrophage-stimulating protein receptor (Homo sapiens) (Q04912 25-304 limits assumed): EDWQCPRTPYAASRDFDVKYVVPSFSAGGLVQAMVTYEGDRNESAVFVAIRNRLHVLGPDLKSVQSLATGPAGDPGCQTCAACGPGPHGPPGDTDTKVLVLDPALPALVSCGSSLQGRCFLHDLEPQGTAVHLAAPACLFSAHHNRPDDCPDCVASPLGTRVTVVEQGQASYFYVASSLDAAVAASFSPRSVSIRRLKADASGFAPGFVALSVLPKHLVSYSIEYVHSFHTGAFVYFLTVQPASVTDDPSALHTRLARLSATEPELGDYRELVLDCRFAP
Sequence of Macrophage-stimulating protein receptor (Homo sapiens) (Q04912 310-1400 limits assumed): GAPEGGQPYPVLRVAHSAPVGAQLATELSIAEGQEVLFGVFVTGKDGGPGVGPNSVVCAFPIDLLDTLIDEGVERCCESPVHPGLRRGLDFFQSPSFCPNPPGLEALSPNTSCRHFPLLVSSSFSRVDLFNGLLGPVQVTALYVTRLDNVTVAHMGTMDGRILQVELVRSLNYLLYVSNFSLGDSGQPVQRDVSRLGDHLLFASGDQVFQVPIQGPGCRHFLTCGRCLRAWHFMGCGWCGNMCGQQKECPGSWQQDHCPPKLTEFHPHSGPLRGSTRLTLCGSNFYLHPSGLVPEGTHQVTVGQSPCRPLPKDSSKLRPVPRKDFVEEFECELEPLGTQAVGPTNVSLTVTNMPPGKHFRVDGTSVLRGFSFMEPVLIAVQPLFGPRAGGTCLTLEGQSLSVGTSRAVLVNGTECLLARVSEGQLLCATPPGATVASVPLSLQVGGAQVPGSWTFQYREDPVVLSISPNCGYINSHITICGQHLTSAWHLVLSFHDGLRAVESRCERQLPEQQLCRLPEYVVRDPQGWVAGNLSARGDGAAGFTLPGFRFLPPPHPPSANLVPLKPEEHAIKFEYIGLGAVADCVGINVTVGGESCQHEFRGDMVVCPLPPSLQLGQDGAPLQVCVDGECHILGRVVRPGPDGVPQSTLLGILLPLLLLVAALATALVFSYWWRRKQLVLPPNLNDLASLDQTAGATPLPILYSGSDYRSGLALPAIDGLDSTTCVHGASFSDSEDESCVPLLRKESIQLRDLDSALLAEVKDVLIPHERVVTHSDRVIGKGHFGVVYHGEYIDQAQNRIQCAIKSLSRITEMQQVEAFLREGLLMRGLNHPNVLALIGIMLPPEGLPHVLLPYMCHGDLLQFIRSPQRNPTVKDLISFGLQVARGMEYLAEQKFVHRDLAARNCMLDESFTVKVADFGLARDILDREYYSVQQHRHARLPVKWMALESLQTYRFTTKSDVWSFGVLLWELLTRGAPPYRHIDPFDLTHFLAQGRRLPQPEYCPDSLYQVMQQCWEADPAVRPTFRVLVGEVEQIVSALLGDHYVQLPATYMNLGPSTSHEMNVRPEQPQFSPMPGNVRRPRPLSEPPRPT
Sequence of LIM domain kinase 2 (Homo sapiens) (P53671 whole entry, looked up, the tested form may be a part): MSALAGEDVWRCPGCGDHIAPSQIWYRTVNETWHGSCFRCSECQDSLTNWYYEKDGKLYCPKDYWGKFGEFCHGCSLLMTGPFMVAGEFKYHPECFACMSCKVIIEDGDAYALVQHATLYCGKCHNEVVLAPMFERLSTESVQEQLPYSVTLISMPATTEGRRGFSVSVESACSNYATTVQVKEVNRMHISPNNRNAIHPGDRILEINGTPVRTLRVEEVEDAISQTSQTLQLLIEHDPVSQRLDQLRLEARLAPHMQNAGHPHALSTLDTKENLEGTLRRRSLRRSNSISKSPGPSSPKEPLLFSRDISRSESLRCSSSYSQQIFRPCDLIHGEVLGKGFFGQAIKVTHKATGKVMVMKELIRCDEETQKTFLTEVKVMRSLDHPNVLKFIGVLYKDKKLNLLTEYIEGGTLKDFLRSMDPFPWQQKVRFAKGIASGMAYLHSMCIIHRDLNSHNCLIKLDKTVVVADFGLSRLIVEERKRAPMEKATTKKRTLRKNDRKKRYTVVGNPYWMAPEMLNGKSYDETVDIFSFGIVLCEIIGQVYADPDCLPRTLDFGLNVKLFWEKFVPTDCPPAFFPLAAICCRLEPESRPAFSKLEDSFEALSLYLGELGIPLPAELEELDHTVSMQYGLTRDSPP
Sequence of Calcium/calmodulin-dependent protein kinase type 1B (Homo sapiens) (Q6P2M8 whole entry): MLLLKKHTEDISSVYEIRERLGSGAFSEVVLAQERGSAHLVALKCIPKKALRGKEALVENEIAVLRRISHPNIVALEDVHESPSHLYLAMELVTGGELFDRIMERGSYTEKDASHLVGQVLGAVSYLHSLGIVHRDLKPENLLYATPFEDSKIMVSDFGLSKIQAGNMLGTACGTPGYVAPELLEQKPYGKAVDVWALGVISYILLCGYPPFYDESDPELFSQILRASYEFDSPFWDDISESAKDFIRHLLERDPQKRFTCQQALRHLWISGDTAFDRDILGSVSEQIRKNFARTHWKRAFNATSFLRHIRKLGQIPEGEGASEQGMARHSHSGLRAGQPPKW

CN(C)C(=O)c1cc2cnc(Nc3ccc(NC(=O)CCCCCCCN=C=S)cc3)nc2n1C1CCCC1
inhibition [1]: 79% | inhibition at 1 µM (NCI-H1299 [2]): 87.4% | IC50 (HepG2): 3.86 µM | Activity (NCI-H1299 [3]): 2.28% | inhibition [4]: 79% | inhibition [5]: 6% | inhibition [6]: 11% | inhibition [7]: 18% | inhibition [8]: 20% | inhibition [9]: 40% | inhibition [10]: 86% | inhibition [11]: 5% | inhibition [12]: 24% | inhibition [13]: 72% | inhibition [14]: 10% | inhibition [15]: 7% | inhibition [16]: 26% | inhibition [17]: 4% | inhibition [18]: 20% | inhibition [19]: 13% | inhibition [20]: 95%
